Source: PubChem BioAssay
The list is not random: actives were taken first. Their share in the collection is about 2.3%.
ADAM10 inh: inhibits human ADAM10; O14672; recombinant ADAM10, EDANS/DABCYL FRET peptide cleavage, 3 h; inhibition, % at 7 µM; actives 0.62% (n = 370,000);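 active = inhibition above a per-campaign cutoff equal to the mean of compounds falling between control-based bounds plus 3 SD, cut at about 20% in these data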;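 note: 0% = DMSO wells while the 100% control is not disclosed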
PLCg1 inh: PLC-gamma1 (human) inhibition, primary screen; inhibition, % at 12.2 µM; purified PLC-gamma1, fluorogenic substrate, fluorescence; actives 0.84% (n = 370,000); P19174; in the data active = inhibition above about 9.5%
Tb MetRS inh: blocks T. brucei methionyl-tRNA synthetase activity; purified T. brucei MetRS, ATP depletion, Kinase-Glo luminescence; inhibition, % at 11.9 µM; actives 0.4% (n = 360,000);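 active = inhibition above a per-plate cutoff of the control wells' mean inhibition plus 3 SD, cut at about 5.5% in these data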;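 note: 0% = DMSO wells median and 100% = median of wells with control inhibitor compound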
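Test system: purified T. brucei MetRS enzyme. Also added: ATP, methionine and E. coli bulk tRNA substrates. Compound: 11.9 µM single point. Schedule: 15 min enzyme-compound preincubation, 2 h reaction, 10 min detection, 25 °C. Signal: luciferase luminescence of residual ATP, Kinase-Glo. Evaluation: percent inhibition versus plate control medians. Controls: DMSO wells, low control.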
ADAM17 inh: ADAM17 inhibition, QFRET primary screen | P78536 | recombinant ADAM17, EDANS/DABCYL FRET peptide cleavage | inhibition, % at 6.95 µM | actives 0.83% (n = 370,000) | AID 720648;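 active = inhibition above the mean of compounds lying between control limits plus 3 SD, set per campaign, cut at about 8.5% in these data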;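 note: 0% = DMSO-only wells as the low control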
PLCb3 inh: PLC-beta3 (human) inhibition, primary screen; inhibition, % at 12.2 µM; Purified PLC-beta3, fluorogenic substrate, fluorescence; actives 0.18% (n = 370,000); in the data active = inhibition above about 11%;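 note: 0% = median of compound wells on plate and 100% = full blocker control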
ADAM10 confirm: confirmation of inhibitors of human ADAM10; shares compounds with ADAM10 inh; ADAM10 QFRET peptide cleavage, EDANS fluorescence; inhibition, % at 6.95 µM; actives 1% (n = 2,100); AID 743208;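 active = inhibition above about 20% chosen separately for each screening run, limit read from the data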;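 note: 0% = DMSO wells and 100% = marimastat wells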
ADAM17 ctr: counter-screen for ADAM10 exosite inhibitors: inhibitors of human ADAM17; shares compounds with ADAM10 inh; ADAM17 QFRET peptide cleavage, EDANS fluorescence; actives 0.5% (n = 2,100); AID 743214; inhibition, % at 6.95 µM;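 active = mean triplicate inhibition above the solvent-only control wells' mean plus 3 SD, cut at about 12% in these data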;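 note: 0% = DMSO wells and 100% = marimastat wells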
Numbers without * were called inactive; x = no result given.

SMILES	ADAM10 inh	PLCg1 inh	Tb MetRS inh	ADAM17 inh	PLCb3 inh	ADAM10 confirm	ADAM17 ctr
Cc1ccc(C)c(NS(=O)(=O)c2cc(C(=O)NCCC3=CCCCC3)ccc2C)c1	20*	0	0	7	-2	4	2
c1ccc2c(c1)CSc1ccccc1N2	21*	5	1	8	4	2	1
CCc1nc2ccccc2c(C(=O)OCC(=O)Nc2cccc(S(=O)(=O)NC3=NCCCCC3)c2)c1C	15	7	0	6	-13	x	x
O=C(COC(=O)CCSc1ccccc1Cl)Nc1ccc(F)cc1F	23*	2	-1	7	3	2	1
COc1ccc(/C=N/Nc2nnc(C)n2N)cc1OC	-5	8	1	-5	1	x	x
CCOC(=O)Nc1ccc2c(c1)[C@]1(CC(=O)N(CC(C)C)C1c1ccccc1)C(=O)N2C (some centres not stated)	-5	-3	x	-3	-6	x	x
O=C(N/N=C/c1c(Nc2cccc(C(F)(F)F)c2)nc2ccccn2c1=O)c1ccccc1[N+](=O)[O-]	32*	-2	0	1	-3	0	0
COc1ccccc1NC(=O)Cc1csc(NC(=S)Nc2ccccc2)n1	21*	0	1	3	-2	6	2
O=C(NCc1cn(-c2ccccc2)nc1-c1ccc(F)cc1)c1cccc([N+](=O)[O-])c1	21*	2	1	9	6	7	2
CCOC(=O)c1c(NC(=O)CSc2nnc(-c3ccccc3)n2CC)sc(C(C)=O)c1C	23*	9	0	4	3	-2	0
CCOC(=O)NC(NC(=S)Nc1ccc(OCC)cc1)C(Cl)(Cl)Cl (configuration not stated)	-2	2	0	0	0	x	x
O=C(NCCOc1ccccc1)c1cccc(S(=O)(=O)N2CCN(Cc3ccccc3)CC2)c1	24*	4	0	7	5	4	1
CCNC(=S)Nc1scc(-c2ccccc2)c1C(=O)OCC	26*	0	-1	7	3	2	1
O=C1[C@H]2[C@@H](c3ccc(F)cc3)N3C(=O)N(c4ccccc4)C(=O)[C@@]3(Cc3ccc(Cl)cc3)[C@H]2C(=O)N1C1CCCCC1	6	1	0	-4	2	x	x
CCOC(=O)N1C(=O)NC(=O)C1c1ccc(OC)cc1 (configuration not stated)	4	0	0	0	1	x	x
Cc1nn(CCCC(=O)Nc2cc(Oc3ccc(F)cc3)cc([N+](=O)[O-])c2)c(C)c1[N+](=O)[O-]	26*	1	0	6	0	5	2
COc1ccc(NC(=O)c2ccccc2[N+](=O)[O-])cc1	-1	3	0	-2	3	x	x
CCOC(=O)C1(Cc2cccc(Cl)c2)CCCN(C(=O)CN2C(=O)CSC2=O)C1 (configuration not stated)	-11	0	-1	0	-1	x	x
C=CCC[C@H](CCCCC)OC(=O)/C=C/[C@@H](O)[C@H](O)C[C@@H](O)CC=C	21*	3	-1	7	2	0	0
CCc1ccc(S(=O)(=O)NCC2(N3CCOCC3)CCCCC2)cc1	-2	0	0	-2	-3	x	x
Cc1cccc(N2CCN(S(=O)(=O)c3ccc4c(c3)NC(=O)CS4)CC2)c1C	23*	-4	0	8	-8	8	2
COC(=O)[C@]12C[C@H](CC(=O)N3CCCCC3)C(=O)N(CCc3ccc(OC)c(OC)c3)C1=C[C@H](COCc1ccccc1)O[C@@H]2C	58*	2	x	-2	2	-1	0
COc1ccc(-c2cc(-c3ccc(C)cc3)n[nH]2)c(O)c1	33*	8	-1	6	-5	2	2
OC(CSc1ccccc1Cl)CN1CCN(c2ccc(F)cc2)CC1 (configuration not stated)	5	4	0	0	6	x	x
Nc1ccc(S(=O)(=O)N2CCCc3ccccc32)cc1	24*	5	-1	4	7	0	0
SMILES	ADAM10 inh	PLCg1 inh	Tb MetRS inh	ADAM17 inh	PLCb3 inh	ADAM10 confirm	ADAM17 ctr
Cc1cc(NC(=O)c2cc3cccc([N+](=O)[O-])c3[nH]2)ccc1F	14	7	0	5	-2	x	x
CC(CN1CCN(C)CC1)OC(=O)c1cccc(F)c1 (configuration not stated)	-2	0	-1	-2	-4	x	x
Cc1cccc(OCC(=O)NNC(=O)c2cc3ccccc3oc2=O)c1	23*	1	-1	7	-1	23*	13*
C#CCOCCOCCOCCNc1nc(N2CCOCC2)nc(N2CCN(C(=O)[C@H](CCC(=O)O)n3cc(C(N)CC(C)C)nn3)CC2)n1 (some centres not stated)	-19	5	x	-7	-2	x	x
Cc1ccc(NC(=O)CNC(=O)c2ccccc2F)cc1Cl	7	-3	-1	0	-3	x	x
CCCC1=Nc2cc(C(=O)NCCCOC(C)C)ccc2Sc2ccccc21	21*	7	0	8	2	7	2
O=C(C1CCN(S(=O)(=O)c2cnc[nH]2)CC1)N1CCN(c2ccc([N+](=O)[O-])cc2)CC1	45*	1	0	2	0	-1	0
CCN(CC(=O)Nc1ccc(C(=O)Nc2ccc(OC)cc2)cc1)Cc1nc2ccccc2c(=O)[nH]1	3	1	-1	-3	-5	x	x
COc1cccc(S(=O)(=O)Nc2ccc(C(O)(C(F)(F)F)C(F)(F)F)cc2)c1	20*	6	0	3	-2	-2	0
Oc1c(C(Nc2nccs2)c2ccc(C(F)(F)F)cc2)ccc2cccnc12 (configuration not stated)	3	-7	-1	1	-14	x	x
CC(=O)N[C@@H](Cc1c[nH]c2ccccc12)C(=O)OCc1cc(C(F)(F)F)cc(C(F)(F)F)c1	24*	1	-1	3	-1	-1	-1
